The source of these data is ChEMBL document CHEMBL4000168, “Carthorquinosides A and B, Quinochalcone C-Glycosides with Diverse Dimeric Skeletons from Carthamus tinctorius” (J Nat Prod, 2016).

A word on the pIC50: it is the negative decadic logarithm of the IC50, by convention in mol/L. Read a high pIC50 as a small IC50.

pIC50: −log10 of the molar value. Activity calls are given as the source filed them. The calls are words filed in the database; no cut-off is given here.

One experiment is filed under the species Bos taurus. Put plainly: Inhibition of calf thymus topoisomerase 1 assessed as decrease in relaxation of supercoiled pBR322 DNA at 100 uM after 30 mins by agarose gel electrophoresis. The procedure, abridged: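 Calf-thymus topoisomerase I relaxation of negatively supercoiled pBR322. Supercoiled and relaxed DNA bands resolved. Test concentration 100 μM. Hydroxycamptothecine served as positive control.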

In experiment [1] the test system is HUVEC. Put plainly: Antiinflammatory activity in HUVEC assessed as downregulation of LPS-induced IL1 mRNA expression at 0.8 to 100 uM by qRT-PCR method. The experiment is classed as functional, cell-based. The settings on record: Homo sapiens. In a few lines:
(§1)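 HUVEC cells grown in DMEM with 10% FBS, streptomycin and penicillin, at 37 °C in humidified 5% CO2. Drug groups received 0.8, 4, 20 or 100 μM drug plus 10 μg/mL LPS. Model group got medium plus LPS, controls got medium only, n = 3 per group. Cells harvested after varying times for cytokine mRNA measurement. Mean ± SD of three independent experiments.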
(In general: Real-time PCR tracks product formation cycle by cycle.)

The subject of experiment [2] is HUVEC. Put plainly: Antiinflammatory activity in HUVEC assessed as downregulation of LPS-induced IL6 mRNA expression at 0.8 to 100 uM by qRT-PCR method. It is filed as functional, cell-based. The settings on record: Homo sapiens. The procedure, abridged: as §1
For experiment [3], the system named is HUVEC. The experiment can be described thus: Antiinflammatory activity in HUVEC assessed as downregulation of LPS-induced IFN-gamma mRNA expression at 0.8 to 100 uM by qRT-PCR method. The settings on record: Homo sapiens. The experiment is classed as functional, cell-based. In a few lines:
as §1

Experiment [4] has as its system HUVEC. The experiment can be described thus: Antiinflammatory activity in LPS stimulated HUVEC assessed as upregulation of IL10 mRNA expression at 0.8 to 100 uM by qRT-PCR method. The experiment is classed as functional, cell-based. The settings on record: Homo sapiens. The procedure, abridged: as §1
The subject of a further experiment is A549. Put plainly: Cytotoxicity against human A549 cells after 72 hrs by MTT assay. The settings on record: A549, 72 h.
The subject of another experiment is HepG2. Put plainly: Cytotoxicity against human HepG2 cells after 72 hrs by MTT assay. The settings on record: HepG2, 72 h. On the technique in general: Tetrazolium dyes change colour on reduction, which living cells bring about.
The next experiment relates to K562. Put plainly: Cytotoxicity against human K562 cells after 72 hrs by MTT assay. The settings on record: K562, 72 h.
Another experiment deals with HCT-116. The experiment can be described thus: Cytotoxicity against human HCT116 cells after 72 hrs by MTT assay. The settings on record: HCT-116, 72 h.
The subject of the next experiment is HeLa. Put plainly: Cytotoxicity against human HeLa cells after 72 hrs by MTT assay.

Consider `O=C(/C=C/c1ccc(O)cc1)C1=C(O)C(C2C3=C(O)[C@@](O)(C4O[C@H](CO)[C@@H](O)[C@H](O)[C@H]4O)C(=O)C(C(=O)/C=C/c4ccc(O)cc4)=C3O[C@@H]2[C@@H](O)[C@H](O)[C@H](O)CO)=C(O)[C@@](O)(C2O[C@H](CO)[C@@H](O)[C@H](O)[C@H]2O)C1=O` (stereo partly drawn), for which the inhibition entry in the experiment filed under Bos taurus is “Active”. For the same molecule, the Activity entry in the experiment on HUVEC [1], with HUVEC [2], in the experiment with HUVEC [3] and with HUVEC [4] was “Dose-dependent effect” throughout.
On to `O=C(/C=C/c1ccc(O)cc1)C1=C(O)C(Cc2c(O)c(O[C@@H]3O[C@H](CO)[C@@H](O)[C@H](O)[C@H]3O)c(O)c3c(=O)c(O[C@@H]4O[C@H](CO)[C@@H](O)[C@H](O)[C@H]4O)c(-c4ccc(O)cc4)oc23)=C(O)[C@@](O)(C2O[C@H](CO)[C@@H](O)[C@H](O)[C@H]2O)C1=O` (stereo partly drawn), for which the result in the experiment on HUVEC [1] and in the experiment on HUVEC [2] was Active. In addition, in the experiment with HUVEC [4], the Activity result was “Dose-dependent effect”.
Consider `CC(=O)O[C@H]1C(=O)[C@@]2(C)[C@H]([C@H](OC(=O)c3ccccc3)[C@]3(O)C[C@H](OC(=O)[C@H](O)[C@@H](NC(=O)c4ccccc4)c4ccccc4)C(C)=C1C3(C)C)[C@]1(OC(C)=O)CO[C@@H]1C[C@@H]2O` [PACLITAXEL], for which the pIC50 was 5.26 in the experiment with A549; 5.17 in the experiment with HepG2; 5.57 in the experiment on K562; 5.48 in the experiment with HCT-116; 5.77 in the experiment with HeLa.
